From PubChem BioAssay
Many of the other results were omitted from the sample, so hits are more common in it than they were.
YB-1 expression = YB-1 expression inhibition; U2OS, qRT-PCR YB-1 vs CDIP delta delta Cp, 16 h; stronger effect = higher value; zero = DMSO, each unit about twofold; delta delta Cp (YB-1 minus CDIP) (no concentration beside the values); actives 0.37% (n = 30,000);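 active = delta delta Cp rounded down to an integer at or above 3, about 3 SD of DMSO wells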;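 note: higher means less YB-1 transcript or more CDIP transcript relative to DMSO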
T cruzi intra = intracellular Trypanosoma cruzi inhibition; intracellular Trypanosoma cruzi in host cells, plate reader; activity score (inhibition), % at 5.01 µM; actives 4.9% (n = 22,000); in the data active = activity score above about 55%;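 note: parasites and compound incubated about four days before reading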
INS-1E rescue = INS-1E beta cell protection from cytokine death; INS-1E cytokine-induced death, ATP luminescence, 48 h; normalised: neutral wells 0, positive control 100; protection from cytokine-induced ATP loss, % at 10 µM; actives 0.1% (n = 20,000); AID 488910;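 active = mean replicate protection from cytokine-induced ATP loss at least 50% and at least 75% of replicates each reaching 50%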
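assay system = INS-1E rat insulinoma cells | amount = 8000 cells per well | medium = phenol-red-free RPMI with 5% fetal bovine serum | doses = one compound concentration, pin transfer | timing = 48 h cytokine plus compound treatment, 10 min reagent incubation | also added = IL-1β, TNF-α and IFN-γ cytokine mix | signal = CellTiter-Glo luminescence measuring cellular ATP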
Each line names hits and unclear results; the compound was inactive in the other large screens.

C[C@H]1CN([C@@H](C)CO)C(=O)Cc2cc(NC(=O)Cc3ccccc3)ccc2O[C@@H]1CN(C)Cc1ccc(Oc2ccccc2)cc1	T cruzi intra 63
C[C@@H]1CN([C@H](C)CO)C(=O)c2cccc(NS(=O)(=O)c3cccs3)c2O[C@@H]1CN(C)C(=O)Nc1ccc(C(F)(F)F)cc1	T cruzi intra 71
C[C@@H]1CN([C@@H](C)CO)C(=O)c2cccc(NC(=O)c3nc4ccccc4s3)c2O[C@H]1CN(C)CC1CC1	none
Cc1cc(C(=O)Nc2cccc3c2O[C@@H](CN(C)CC2CC2)[C@H](C)CN([C@H](C)CO)C3=O)n(C)n1	none
Cc1cc(C(=O)Nc2cccc3c2O[C@H](CN(C)S(C)(=O)=O)[C@@H](C)CN([C@@H](C)CO)C3=O)n(C)n1	none
CC(C)NC(=O)N(C)C[C@H]1Oc2c(NC(=O)Nc3ccc(F)cc3)cccc2C(=O)N([C@@H](C)CO)C[C@H]1C	YB-1 expression 4.28
C[C@H]1CN([C@@H](C)CO)C(=O)c2cc(NC(=O)Cc3cn(C)c4ccccc34)ccc2O[C@H]1CN(C)Cc1ccc(C(F)(F)F)cc1	T cruzi intra 43 (no result: INS-1E rescue)
C[C@H](CO)N1C[C@H](C)[C@H](CN(C)Cc2ccc(C(=O)Nc3ccccc3N)cc2)Oc2ccc(NS(=O)(=O)c3ccc(F)cc3)cc2C1=O	T cruzi intra 62.9
COc1ccc(NC(=O)N(C)C[C@@H]2Oc3ncc(C#Cc4ccc(C(F)(F)F)cc4)cc3C(=O)N([C@H](C)CO)C[C@@H]2C)cc1	T cruzi intra 82.9 (no result: INS-1E rescue)
C[C@H](CO)N1C[C@H](C)[C@@H](CN(C)S(=O)(=O)c2ccc(Cl)cc2)Oc2c(NS(=O)(=O)c3cn(C)cn3)cccc2C1=O	none
C[C@@H]1CN([C@H](C)CO)C(=O)c2cc(NC(=O)Cc3cn(C)c4ccccc34)ccc2O[C@@H]1CN(C)Cc1ccccc1	none
COc1ccc(S(=O)(=O)Nc2ccc3c(c2)CC(=O)N([C@H](C)CO)C[C@@H](C)[C@@H](CN(C)CC2CC2)O3)cc1	none
C[C@@H]1CN([C@H](C)CO)C(=O)Cc2cc(NC(=O)Nc3cccc4ccccc34)ccc2O[C@H]1CN(C)Cc1ccc(Oc2ccccc2)cc1	T cruzi intra 57.2
COc1ccc(/C=C/C(=O)OC2C(C)OC(OC3C4C=COC(OC5OC(CO)C(O)C(O)C5O)C4C4(CO)OC34)C(O)C2O)cc1 (stereo not given)	none (no result: T cruzi intra, INS-1E rescue)
C[C@@H]1CN([C@H](C)CO)C(=O)c2cccc(NC(=O)c3ccncc3)c2O[C@H]1CN(C)CC1CC1	T cruzi intra 55.8
C[C@H](CO)N1C[C@H](C)[C@H](CN(C)S(=O)(=O)c2ccc(F)cc2)Oc2ncc(C#Cc3cccc(F)c3)cc2C1=O	T cruzi intra 65 (no result: INS-1E rescue)
CC(C)NC(=O)N(C)C[C@H]1Oc2ccc(NS(=O)(=O)c3ccc(F)cc3)cc2CC(=O)N([C@H](C)CO)C[C@H]1C	none
Cc1nnsc1C(=O)Nc1cccnc1	none (no result: T cruzi intra, INS-1E rescue)
C[C@@H]1CCCCO[C@@H](CN(C)C(=O)Nc2ccccc2)[C@@H](C)CN([C@H](C)CO)C(=O)c2cc(NC(=O)CCCN(C)C)ccc2O1	none
C[C@H](CO)N1C[C@H](C)[C@H](CN(C)Cc2ccc(Oc3ccccc3)cc2)Oc2ccc(NC(=O)Nc3ccccc3)cc2CC1=O	none
C[C@@H]1CN([C@@H](C)CO)C(=O)c2cccc(NC(=O)Nc3ccc(C(F)(F)F)cc3)c2O[C@H]1CN(C)C(=O)NC1CCCCC1	none
O=C(CCCCCCC(=O)Nc1ccccc1O)N/N=C/c1cc(O)ccc1O	none
O=C(Cc1ccccc1)Oc1ccc(C2SCCS2)cc1	none (no result: T cruzi intra, INS-1E rescue)
Cc1cc(C(=O)Nc2cccc3c2O[C@H](CN(C)CC2CC2)[C@H](C)CN([C@@H](C)CO)C3=O)n(C)n1	T cruzi intra 60.7
C[C@@H]1CN([C@H](C)CO)C(=O)c2cccc(NC(=O)Nc3cccc4ccccc34)c2O[C@@H]1CN(C)Cc1ccc2c(c1)OCO2	none
CC12CC3CC(C1)CC(NC(=O)c1ccc(Cl)cc1Cl)(C3)C2	none (no result: T cruzi intra, INS-1E rescue)
Cc1noc(C)c1NC(=O)N(C)C[C@H]1Oc2c(NS(=O)(=O)c3ccc(F)cc3)cccc2C(=O)N([C@H](C)CO)C[C@@H]1C	none
COc1cc(Br)c(/C=N/NC(=O)c2ccccc2O)cc1OC	none
Cc1ccc(S(=O)(=O)N(C)C[C@H]2Oc3ccc(NC(=O)C4CC4)cc3CC(=O)N([C@@H](C)CO)C[C@H]2C)cc1	none
COc1ccc(N2C(=O)CC(c3cn(Cc4ccccc4)c4ccccc34)C2=O)cc1 (stereo not given)	none (no result: T cruzi intra, INS-1E rescue)
CCC1(CC)C(=O)c2cc3ccccc3cc2C1=O	none (no result: T cruzi intra, INS-1E rescue)
Cc1noc(C)c1NC(=O)N(C)C[C@@H]1Oc2ccc(NS(=O)(=O)c3c(C)noc3C)cc2C(=O)N([C@H](C)CO)C[C@@H]1C	none
C[C@H](CO)N1C[C@H](C)[C@H](CN(C)C(=O)Nc2ccc(C(F)(F)F)cc2)Oc2c(NC(=O)c3nc4ccccc4s3)cccc2C1=O	T cruzi intra 63.3
C[C@H]1CN([C@@H](C)CO)C(=O)c2cccc(NC(=O)Nc3ccc(C(F)(F)F)cc3)c2O[C@@H]1CN(C)C(=O)Nc1cccc2ccccc12	T cruzi intra 66
NC(=NC(=O)c1ccc(OCC(F)(F)F)nc1)c1ccc(C(F)(F)F)cc1	none (no result: T cruzi intra, INS-1E rescue)
C[C@@H]1CN([C@H](C)CO)C(=O)Cc2cc(NC(=O)Nc3ccc4c(c3)OCO4)ccc2O[C@H]1CN(C)Cc1ccc(Cl)c(Cl)c1	T cruzi intra 68.3
C[C@@H]1CN([C@@H](C)CO)C(=O)c2cccc(NC(=O)c3ccncc3)c2O[C@H]1CN(C)Cc1ccc2c(c1)OCO2	T cruzi intra 59
C[C@@H]1CN([C@H](C)CO)C(=O)c2cc(NC(=O)c3ccncc3)ccc2O[C@@H]1CN(C)C(=O)Nc1cccc2ccccc12	none
C[C@@H]1CN([C@@H](C)CO)C(=O)Cc2cc(N(C)C)ccc2O[C@@H]1CN(C)Cc1ccc(C(F)(F)F)cc1	none
Cc1ccc(S(=O)(=O)NC2CCN(Cc3ccc(OCCO)cc3)CC2)cc1	none (no result: T cruzi intra, INS-1E rescue)
C[C@H](CO)N1C[C@H](C)[C@H](CN(C)Cc2ccncc2)Oc2ccc(NC(=O)Nc3ccc4c(c3)OCO4)cc2CC1=O	none
